According to ChEMBL document CHEMBL5058577, “EUbOPEN Chemogenomics Library 2 (Multiplex)” (2022):

System: U2OS
Assay: Multiplex assay against U2OS
Format: toxicity, cell-based
Conditions: human
Method in brief: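 Imaging took place on a CQ1 microscope at 37°C and 5% CO2 once compound had been added to live cells stained at seeding with Hoechst33342, BioTracker Green Microtubule Cytoskeleton Dye, MitoTracker Red and Annexin V Alexa Fluor 680. CellPathfinder machine-learning gating classed cells as Hoechst high-intensity objects or normal cells, classed normal cells as having healthy, pyknosed or fragmented nuclei, and classed pyknosed cells as mitotic or apoptotic. Tubulin, mitochondrial-mass and membrane-permeability phenotypes are per cents of the healthy-nucleus cells.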

[1] = 12 h, 1 µM, compound concentration 1 uM, replicate 1
[2] = 12 h, 1 µM, compound concentration 1 uM, replicate 2
[3] = 12 h, 10 µM, compound concentration 10 uM, replicate 1
[4] = 12 h, 10 µM, compound concentration 10 uM, replicate 2
[5] = 24 h, 1 µM, compound concentration 1 uM, replicate 1
[6] = 24 h, 1 µM, compound concentration 1 uM, replicate 2
[7] = 24 h, 10 µM, compound concentration 10 uM, replicate 1
[8] = 24 h, 10 µM, compound concentration 10 uM, replicate 2
[9] = 48 h, 1 µM, compound concentration 1 uM, replicate 1
[10] = 48 h, 1 µM, compound concentration 1 uM, replicate 2
[11] = 48 h, 10 µM, compound concentration 10 uM, replicate 1
[12] = 48 h, 10 µM, compound concentration 10 uM, replicate 2

Structure (SMILES): CN(C)C(=O)Cn1cc(-c2ccc(-c3cncc4ccccc34)cc2)cn1
- Population Apoptotic (%) [1]: 68%
- Population Fragmented Nuclei (%) [1]: 22%
- Population Healthy Nuclei (%) [1]: 68%
- Population Hoechst High Intensity Objects (%) [1]: 3%
- Population Membrane Permeable-Phenotype (%) [1]: 8%
- Population Mitochondria Different-Phenotype (%) [1]: 4%
- Population Mitotic Cells (%) [1]: 31%
- Population Normal (%) [1]: 96%
- Population Pyknosed Nuclei (%) [1]: 9%
- Population Tubulin-Different-Phenotype (%) [1]: 5%
- Total Cell Count [1]: 240
- Population Apoptotic (%) [2]: 69%
- Population Fragmented Nuclei (%) [2]: 18%
- Population Healthy Nuclei (%) [2]: 69%
- Population Hoechst High Intensity Objects (%) [2]: 0%
- Population Membrane Permeable-Phenotype (%) [2]: 6%
- Population Mitochondria Different-Phenotype (%) [2]: 2%
- Population Mitotic Cells (%) [2]: 30%
- Population Normal (%) [2]: 99%
- Population Pyknosed Nuclei (%) [2]: 11%
- Population Tubulin-Different-Phenotype (%) [2]: 3%
- Total Cell Count [2]: 110
- Population Apoptotic (%) [3]: 66%
- Population Fragmented Nuclei (%) [3]: 21%
- Population Healthy Nuclei (%) [3]: 67%
- Population Hoechst High Intensity Objects (%) [3]: 5%
- Population Membrane Permeable-Phenotype (%) [3]: 20%
- Population Mitochondria Different-Phenotype (%) [3]: 12%
- Population Mitotic Cells (%) [3]: 33%
- Population Normal (%) [3]: 94%
- Population Pyknosed Nuclei (%) [3]: 10%
- Population Tubulin-Different-Phenotype (%) [3]: 14%
- Total Cell Count [3]: 205
- Population Apoptotic (%) [4]: 100%
- Population Fragmented Nuclei (%) [4]: 18%
- Population Healthy Nuclei (%) [4]: 75%
- Population Hoechst High Intensity Objects (%) [4]: 3%
- Population Membrane Permeable-Phenotype (%) [4]: 22%
- Population Mitochondria Different-Phenotype (%) [4]: 19%
- Population Mitotic Cells (%) [4]: 0%
- Population Normal (%) [4]: 96%
- Population Pyknosed Nuclei (%) [4]: 5%
- Population Tubulin-Different-Phenotype (%) [4]: 23%
- Total Cell Count [4]: 98
- Population Apoptotic (%) [5]: 100%
- Population Fragmented Nuclei (%) [5]: 21%
- Population Healthy Nuclei (%) [5]: 69%
- Population Hoechst High Intensity Objects (%) [5]: 3%
- Population Membrane Permeable-Phenotype (%) [5]: 5%
- Population Mitochondria Different-Phenotype (%) [5]: 2%
- Population Mitotic Cells (%) [5]: 0%
- Population Normal (%) [5]: 96%
- Population Pyknosed Nuclei (%) [5]: 8%
- Population Tubulin-Different-Phenotype (%) [5]: 4%
- Total Cell Count [5]: 278
- Population Apoptotic (%) [6]: 90%
- Population Fragmented Nuclei (%) [6]: 15%
- Population Healthy Nuclei (%) [6]: 76%
- Population Hoechst High Intensity Objects (%) [6]: 1%
- Population Membrane Permeable-Phenotype (%) [6]: 8%
- Population Mitochondria Different-Phenotype (%) [6]: 6%
- Population Mitotic Cells (%) [6]: 9%
- Population Normal (%) [6]: 98%
- Total Cell Count [6]: 127
- Population Apoptotic (%) [7]: 54%
- Population Fragmented Nuclei (%) [7]: 25%
- Population Healthy Nuclei (%) [7]: 64%
- Population Hoechst High Intensity Objects (%) [7]: 3%
- Population Membrane Permeable-Phenotype (%) [7]: 19%
- Population Mitochondria Different-Phenotype (%) [7]: 9%
- Population Mitotic Cells (%) [7]: 45%
- Population Normal (%) [7]: 96%
- Population Pyknosed Nuclei (%) [7]: 9%
- Population Tubulin-Different-Phenotype (%) [7]: 10%
- Total Cell Count [7]: 244
- Population Apoptotic (%) [8]: 80%
- Population Fragmented Nuclei (%) [8]: 11%
- Population Healthy Nuclei (%) [8]: 84%
- Population Hoechst High Intensity Objects (%) [8]: 2%
- Population Membrane Permeable-Phenotype (%) [8]: 16%
- Population Mitochondria Different-Phenotype (%) [8]: 15%
- Population Mitotic Cells (%) [8]: 20%
- Population Normal (%) [8]: 97%
- Population Pyknosed Nuclei (%) [8]: 4%
- Population Tubulin-Different-Phenotype (%) [8]: 14%
- Total Cell Count [8]: 110
- Population Apoptotic (%) [9]: 87%
- Population Fragmented Nuclei (%) [9]: 18%
- Population Healthy Nuclei (%) [9]: 69%
- Population Hoechst High Intensity Objects (%) [9]: 2%
- Population Membrane Permeable-Phenotype (%) [9]: 6%
- Population Mitochondria Different-Phenotype (%) [9]: 3%
- Population Mitotic Cells (%) [9]: 12%
- Population Normal (%) [9]: 97%
- Population Pyknosed Nuclei (%) [9]: 12%
- Population Tubulin-Different-Phenotype (%) [9]: 4%
- Total Cell Count [9]: 333
- Population Apoptotic (%) [10]: 88%
- Population Fragmented Nuclei (%) [10]: 20%
- Population Healthy Nuclei (%) [10]: 67%
- Population Hoechst High Intensity Objects (%) [10]: 3%
- Population Membrane Permeable-Phenotype (%) [10]: 12%
- Population Mitochondria Different-Phenotype (%) [10]: 9%
- Population Mitotic Cells (%) [10]: 11%
- Population Normal (%) [10]: 96%
- Population Pyknosed Nuclei (%) [10]: 11%
- Population Tubulin-Different-Phenotype (%) [10]: 9%
- Total Cell Count [10]: 163
- Population Apoptotic (%) [11]: 74%
- Population Fragmented Nuclei (%) [11]: 22%
- Population Healthy Nuclei (%) [11]: 62%
- Population Hoechst High Intensity Objects (%) [11]: 2%
- Population Membrane Permeable-Phenotype (%) [11]: 15%
- Population Mitochondria Different-Phenotype (%) [11]: 8%
- Population Mitotic Cells (%) [11]: 25%
- Population Normal (%) [11]: 97%
- Population Pyknosed Nuclei (%) [11]: 14%
- Population Tubulin-Different-Phenotype (%) [11]: 8%
- Total Cell Count [11]: 302
- Population Apoptotic (%) [12]: 92%
- Population Fragmented Nuclei (%) [12]: 21%
- Population Healthy Nuclei (%) [12]: 68%
- Population Membrane Permeable-Phenotype (%) [12]: 20%
- Population Mitochondria Different-Phenotype (%) [12]: 14%
- Population Mitotic Cells (%) [12]: 7%
- Population Pyknosed Nuclei (%) [12]: 9%
- Population Tubulin-Different-Phenotype (%) [12]: 16%
- Total Cell Count [12]: 149
